This passage reports IC50, minimal effective dose and ED50 results from ChEMBL document CHEMBL1124258, “(Imidazo[1,2-a]pyrimidin-2-yl)phenylmethanones and related compounds as potential nonsedative anxiolytics” (J Med Chem, 1988).

Assay [1] addresses GABA-A receptor; anion channel. Description: Inhibition of 0.6 nM [3H]flunitrazepam binding to GABA-A central benzodiazepine receptor of rat forebrain membrane. The method, boiled down: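 Rat forebrain membranes with [3H]flunitrazepam at 0.6 nM, modified Squires–Braestrup method. IC50 (nM) read from displacement curves of at least four concentrations, each in triplicate.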

For assay [2], the species on record is Rattus norvegicus. Description: Minimum Effective Dose (MED) was measured using Food-Conflict test in rats. Particulars: read-out: MED. Type of assay: functional. The method, boiled down: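 Male Lister rats on alternating schedule: five 4-min FI30 unpunished and 3-min FR5 punished components (food-motivated). Oral dosing, first at 50 mg/kg in four rats, then at decreasing doses if active until the minimum effective dose was reached.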

Assay [3] is filed under the species Mus musculus. Description: Muscle relaxation in mice by using Pull-Up test. Type of assay: functional.
The species named for assay [4] is Mus musculus. Description: Sedative/muscle relaxant effect in mice by using Rotating-Drum test. Type of assay: functional. In short, it runs like this:
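Male CD-1 mice were placed on a rotating drum (3 cm diameter, 16 rev/min) 1 h after dosing. Mean time on the drum for groups of 10 was expressed as a percentage of the control group mean.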

In assay [5] the test system is Mus musculus. Put plainly: Anticonvulsant activity in CD-1 mice with 120 mg/kg of leptazol. The class given is functional. The method, boiled down: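 Male CD-1 mice challenged with leptazol at 120 mg/kg, following Everett and Richards. ED50 (mg/kg po) with 95% confidence limits by Litchfield–Wilcoxon where the doses allowed.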
For assay [6], the species on record is Rattus norvegicus. Description: Minimum Effective Dose(MED was measured by using Licking-Conflict test in rats. Type of assay: functional. Particulars: read-out: MED. In short, it runs like this: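 Rats trained to stable suppression of drinking at tone onset. Each session had 1 min unpunished drinking, then a tone lasting through a 3-min punished period.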

Each structure is given as a SMILES string.

A word on the IC50: it is the midpoint of a concentration-inhibition curve. In general, ED50 refers to the midpoint of the dose-response relation. Read a low ED50 as an effect at a small dose.

`CCCCc1c(OC)nc2nc(C(=O)c3ccccc3)cn2c1CC` yielded an IC50 in assay [1] of 34 nM. For the same compound, in the assay listed under Rattus norvegicus [2], the minimal effective dose turned out to be 10 mg/kg.
The like results for `CCOc1nc2nc(C(=O)c3ccccc3)cn2c2c1CSCC2` were, in that order, > 10000 nM and > 50 mg/kg.
On to `CCc1c(SC)nc2nc(C(=O)c3ccccc3)cn2c1C`, for which the IC50 in assay [1] turned out to be 12 nM. For the same compound, the values for the ED50 in the assay filed under Mus musculus [3], in the assay listed under Mus musculus [4] and in the assay with Mus musculus [5] were 200 mg/kg, 100 mg/kg and 12.5 mg/kg, respectively. Besides, the minimal effective dose in the assay listed under Rattus norvegicus [6] and in the assay filed under Rattus norvegicus [2] was 2 mg/kg in each case.
Take `CCc1ccc2c(c1)c(OC)cc1nc(C(=O)c3ccccc3)cn12`: in assay [1], the IC50 is 14 nM. Moreover, the ED50 stood at 640 mg/kg in the assay filed under Mus musculus [3], 22.5 mg/kg in the assay filed under Mus musculus [4] and 3.2 mg/kg in the assay on Mus musculus [5]. Further, the minimal effective dose stood at 2 mg/kg in the assay listed under Rattus norvegicus [6] and 5 mg/kg in the assay listed under Rattus norvegicus [2].
Take `CCCc1c(OC)nc2nc(C(=O)c3ccccc3)cn2c1C`: in assay [1], the IC50 came out at 85 nM. Besides, the ED50 in the assay filed under Mus musculus [3] came out at 100 mg/kg; in the assay filed under Mus musculus [4], 100 mg/kg; in the assay on Mus musculus [5], 200 mg/kg. In addition, the minimal effective dose in the assay listed under Rattus norvegicus [6] and in the assay filed under Rattus norvegicus [2] was 5 mg/kg each time.
Turning to `C=CCc1c(OC)nc2nc(C(=O)c3ccccc3)cn2c1C`, the IC50 in assay [1] was found to be 45 nM. Also, the ED50 was determined as 100 mg/kg in the assay listed under Mus musculus [4] and 54 mg/kg with Mus musculus [5]. For the same compound, the results for the minimal effective dose in the assay listed under Rattus norvegicus [6] and in the assay listed under Rattus norvegicus [2] were 10 mg/kg and 5 mg/kg, respectively.
The compound `COc1nc2nc(C(=O)c3ccccc3)cn2c(C)c1OC` displayed an IC50 in assay [1] of 1000 nM. Also, the minimal effective dose in the assay listed under Rattus norvegicus [2] turned out to be 5 mg/kg.
The compound `C=CCc1c(SC)nc2nc(C(=O)c3ccccc3)cn2c1C` registered an IC50 in assay [1] of 8 nM. Also, the minimal effective dose in the assay listed under Rattus norvegicus [2] was determined as 5 mg/kg.
The compound `COc1nc2nc(C(=O)c3ccccc3)cn2c2c1CCCC2` displayed an IC50 in assay [1] of 61 nM. The ED50 was found to be 500 mg/kg in the assay listed under Mus musculus [3], 200 mg/kg in the assay filed under Mus musculus [4] and 100 mg/kg with Mus musculus [5]. For the same compound, the minimal effective dose in the assay listed under Rattus norvegicus [6] and in the assay filed under Rattus norvegicus [2] was 5 mg/kg throughout.
For `CNC1=Nc2ccc(Cl)cc2C(c2ccccc2)=[N+]([O-])C1` [CHLORDIAZEPOXIDE], the values for the ED50 in the assay filed under Mus musculus [3], in the assay filed under Mus musculus [4] and with Mus musculus [5] were 16 mg/kg, 6.8 mg/kg and 1.9 mg/kg, respectively. For the same compound, the minimal effective dose in the assay filed under Rattus norvegicus [6] stood at 2 mg/kg; in the assay filed under Rattus norvegicus [2], 5 mg/kg.
With `CCc1c(OC)nc2nc(C(=O)c3ccccc3)cn2c1C` [DIVAPLON], the IC50 in assay [1] was 56 nM. The values for the ED50 in the assay filed under Mus musculus [3], in the assay listed under Mus musculus [4] and with Mus musculus [5] were 200 mg/kg, 200 mg/kg and 21 mg/kg, respectively. Also, the minimal effective dose in the assay filed under Rattus norvegicus [6] and in the assay listed under Rattus norvegicus [2] was 2 mg/kg in each case.
